Compound activity from PubChem BioAssay.
Scp1 inh: Scp-1 phosphatase inhibitors, primary screen, biochemical, colorimetric, uHTS. AID 493091, 2011. Carboxy-terminal domain RNA polymerase II polypeptide A small phosphatase 1 (Homo …. hit rate 0.88% among 340,000. Recombinant Scp1, phosphopeptide, malachite green phosphate absorbance. inhibition, % at 20 µM;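 active = inhibition above about 50% at 20 µM, limit read from the data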
Target sequence (Q9GZU7 76-261 limits assumed): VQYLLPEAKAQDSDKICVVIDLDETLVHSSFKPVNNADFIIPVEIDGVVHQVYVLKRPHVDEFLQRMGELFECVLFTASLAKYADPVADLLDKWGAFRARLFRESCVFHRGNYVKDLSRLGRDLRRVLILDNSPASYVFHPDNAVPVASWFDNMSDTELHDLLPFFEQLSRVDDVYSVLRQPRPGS
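assay system = SCP-1 phosphatase catalytic domain, residues 76-261 | buffer or medium = 50 mM Tris acetate pH 5.5, 0.005% Tween-20, 10 mM MgCl2 | incubation = enzyme reaction 45 min at room temperature, colour 5 min, stabilisation 30 min | signal = Phosphate-binding colour reagent, absorbance read at 630 nm | measure = % inhibition at 20 µM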
Rpn11 inh: Rpn11 (PSMD14) deubiquitinase inhibitors, primary screen, biochemical, fluorescence polarization, uHTS; inhibition, % at 20 µM; hit rate 0.59% among 360,000; human 26S proteasome, Ub4-pepOG fluorescence polarization; 20S core pre-blocked with epoxomicin; AID 588493, 2011; 26S proteasome non-ATPase regulatory subunit 14 (Homo sapiens), O00487;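 active = inhibition at 20 µM, scaled to each plate's controls, above about 33%, limit read from the data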
DNMT1 block: human DNMT1 methyltransferase inhibitors, primary screen, biochemical, molecular beacon, fluorescence, HinP1I cleavage, uHTS | DNA (cytosine-5)-methyltransferase 1 (Homo sapiens), P26358 | hit rate 0.83% among 360,000 | inhibition (reported as % activation of signal), % at 10 µM | AID 588458, 2011; in the data active = inhibition above about 50%
LMPTP block: LMPTP phosphatase inhibitors, primary screen, biochemical, fluorescence intensity, uHTS; Low molecular weight phosphotyrosine protein phosphatase (Homo sapiens), P24666; recombinant LMPTP-A, OMFP fluorogenic substrate; inhibition, % at 20 µM; hit rate 0.22% among 360,000; AID 651560, 2012;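 active = compounds that cut the enzyme signal by at least half of the control window in the single-dose screen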
Target sequence (P24666 whole entry, looked up): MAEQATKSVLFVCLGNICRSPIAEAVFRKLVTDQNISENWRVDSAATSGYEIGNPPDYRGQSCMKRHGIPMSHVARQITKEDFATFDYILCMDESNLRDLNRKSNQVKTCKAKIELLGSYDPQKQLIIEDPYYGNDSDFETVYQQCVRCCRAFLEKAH
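Test system – LMPTP-A phosphatase enzyme · Quantity – 0.625 nM LMPTP-A final · Reagent – OMFP substrate, 400 µM final · Dosing – one test concentration per compound, 20 µM, with 3% DMSO overall · Timing – 50 min enzyme reaction at room temperature, protected from light · Detection – fluorescence intensity · Controls – substrate-only low control, DMSO enzyme-plus-substrate high control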
STEP inh: STEP phosphatase inhibitors, primary screen, biochemical, fluorescence intensity, uHTS | Tyrosine-protein phosphatase non-receptor type 5 (Homo sapiens), P54829 | recombinant STEP, OMFP fluorogenic substrate | inhibition, % at 20 µM | hit rate 0.25% among 360,000 | AID 588621, 2011;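 active = inhibition at 20 µM, scaled per plate between control wells, above about 37%, limit read from the data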
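Assay system: isolated STEP enzyme. Buffer or medium: pH 6.0 Bis-Tris with DTT and Tween 20. Also added: fluorogenic phosphatase substrate OMFP at 25 µM final. Dosing: 20 µM, 1% DMSO. Timing: 20 min reaction, room temperature, in the dark. Measured by: fluorescence intensity, excitation 480 nm, emission 540 nm. Evaluation: normalized % inhibition.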
STEP inh conf: STEP phosphatase inhibitor hit confirmation, biochemical, fluorescence intensity, single concentration; shares compounds with STEP inh; recombinant STEP, OMFP fluorogenic substrate; inhibition, % at 20 µM; hit rate 32% among 520; AID 623866, 2012; call rule not given here
Of the large screens only hits and unclear results are named; the others gave an inactive call (follow-up assays come after a bar, where shown). Sampled rows, rich in hits. Any-hit rate of the full collection: about 2%.

Cc1ccc(NC(=S)NC(=O)CC2CC(C)(C)OC2=O)cc1 (stereo unspecified)	none
S=C(NCCCN1CCOCC1)Nc1ccc(-c2nc3ccccc3[nH]2)cc1	STEP inh 65 | STEP inh conf 40
CCCCC1CC2=C(C(=O)OC(C)(C)O2)C(c2ccc3ccccc3c2)O1 (stereo unspecified)	none (no result: Scp1 inh)
CCNC(=O)C1(C)CCN(Cc2ccc(-c3ccccc3)cc2)C1 (stereo unspecified)	none (no result: Scp1 inh)
S=c1[nH]nc(-c2cccnc2)n1/N=C/c1ccc(Br)s1	STEP inh 36 | STEP inh conf 29
COc1ccccc1NS(=O)(=O)c1cc(NC(=S)NCCN2CCOCC2)ccc1N1CCOCC1	STEP inh 91 | STEP inh conf 69
Cc1[nH]c(C)c(S(=O)(=O)NCc2ccc(F)cc2)c1C(=O)N1CCCCC1	none
CC(C)Oc1ccc(C(=O)Nc2ccc(N3CCN(C(=O)c4ccco4)CC3)cc2)cc1	none
O=C(Nc1nc(-c2ccc3c(c2)Cc2ccccc2-3)cs1)c1ccccc1	STEP inh 47 | STEP inh conf inactive
COCCCN(C(=S)Nc1c(C)cc(C)cc1C)C(C)c1ccccn1 (stereo unspecified)	STEP inh 46 | STEP inh conf 25
CSc1ccccc1NC(=S)NCc1ccc(Cl)cc1	none
O=C(Nc1ccccc1)c1nc[nH]c1C(=O)NCc1ccccc1	none
Cc1ccc(-c2nc3ncccc3o2)cc1NC(=O)CC(C)C	STEP inh 85 | STEP inh conf 9.9
NS(=O)(=O)c1ccc(NC(=S)N2CCN(Cc3ccc4c(c3)OCO4)CC2)cc1	STEP inh 92 | STEP inh conf inactive
CCOc1ccc(C(=O)Nc2nc(C)c(C(=O)OC)s2)cc1	STEP inh 79 | STEP inh conf inactive
Cc1ccc(C(=O)O)cc1NC(=S)NC(=O)Cc1ccccc1	none
COc1cc(C(=O)NNC(=O)C2CC=CCC2C(=O)O)cc(OC)c1OC (stereo unspecified)	STEP inh 119 | STEP inh conf inactive
CCOC(=O)C(=N/O)/C(C)=N/NC(=O)C(=O)Nc1cc(Cl)ccc1Cl	STEP inh 51 | STEP inh conf inactive
NC(=O)C1(N2CCCCC2)CCN(C(=S)Nc2ccc(S(N)(=O)=O)cc2)CC1	STEP inh 92 | STEP inh conf 63
Cc1nn(-c2ccccc2)c(C)c1/C=N/n1c(-c2ccncc2)n[nH]c1=S	none
CCCOc1nc2ccccc2cc1/C=C/C(=O)O	none
NC(=O)C1CCCN(C(=S)Nc2cccc3ccccc23)C1 (stereo unspecified)	none
Cc1ccc(C)c(-c2cc(C(=O)Nc3cccnc3)c3ccccc3n2)c1	none
Cc1ccc(C(=O)n2c(-c3ccccc3)cnc2SCC(=O)Nc2ccccc2)cc1	STEP inh 73 | STEP inh conf inactive
COc1cc(C)c(NC(=O)C(=S)NCCc2ccccc2)cc1C	STEP inh 47 | STEP inh conf inactive
COCCCn1c(C(=O)N2CCOCC2)cc2c(=O)n3cccc(C)c3nc21	none
COc1ccc(NC(=O)CSc2nc3ccsc3c(=O)n2CCC(=O)O)cc1	none (no result: Scp1 inh)
Cc1ccccc1C1CC(c2cccs2)Nc2nnnn21 (stereo unspecified)	none
Cc1nn(C)cc1/C=N/NC(=S)Nc1ccccc1	STEP inh 76 | STEP inh conf 50
COc1ccc(NC(=S)N(CCc2ccc(OC)c(OC)c2)Cc2ccccn2)cc1	STEP inh 48 | STEP inh conf inactive
NS(=O)(=O)c1ccc(NC(=S)N2CCC(Cc3ccccc3)CC2)cc1	STEP inh 80 | STEP inh conf 31
S=C(NCCCN1CCOCC1)Nc1cccc(-c2nnc3n2CCCCC3)c1	STEP inh 42 | STEP inh conf inactive
COc1ccc(N(CC(=O)N/N=C/c2cccs2)S(=O)(=O)c2ccccc2)cc1	none
